# Results published in ChEMBL document CHEMBL1150419, “Structure-activity relationships of a peptide inhibitor of the human FcRn:human IgG interaction” (Bioorg Med Chem, 2008).
# Square brackets hold non-standard residues; d marks the D form. Peptide text beside a SMILES is read from it. Dap = NC[C@H](N)C(=O)O
# Biological target: T1, IgG receptor FcRn large subunit p51 (Homo sapiens, UniProt P55899)
# Experiment: Inhibition of human IgG binding to soluble human FcRn by ELISA
# Summary of the method: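 Biotinylated soluble human FcRn immobilized on neutravidin plates, incubated with hIgG (3 nM, constant) and peptide at varying concentrations for 2 h at 37 °C. After washing, bound hIgG detected with peroxidase-conjugated hIgG-specific Fab fragments.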
# T1 sequence (P55899 whole entry): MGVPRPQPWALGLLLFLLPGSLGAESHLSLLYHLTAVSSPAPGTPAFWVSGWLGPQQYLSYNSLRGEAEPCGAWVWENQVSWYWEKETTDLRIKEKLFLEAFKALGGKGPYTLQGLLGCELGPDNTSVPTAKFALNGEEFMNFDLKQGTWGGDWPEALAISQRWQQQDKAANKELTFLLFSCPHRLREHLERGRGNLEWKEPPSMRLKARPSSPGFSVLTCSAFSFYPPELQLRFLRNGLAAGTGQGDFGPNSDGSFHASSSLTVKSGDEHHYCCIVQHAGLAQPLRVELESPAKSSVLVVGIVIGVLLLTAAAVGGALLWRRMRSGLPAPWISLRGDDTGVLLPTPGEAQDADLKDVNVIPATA
row,Structure (SMILES),IC50 [µM]
1,CC(C)C[C@@H](C(=O)N[C@@H](Cc1ccc(O)cc1)C(=O)N1CCC[C@H]1C(=O)N[C@@H](CS)C(=O)O)N1CC[C@H](NC(=O)CNC(=O)[C@H](Cc2ccccc2)NC(=O)[C@H](Cc2cnc[nH]2)NC(=O)CNC(=O)[C@@H](NC(=O)[C@@H](NC(=O)[C@H](Cc2ccccc2)NC(=O)[C@@H](N)CCCNC(=N)N)C(C)(C)S)[C@@H](C)O)C1=O,19
2,CC(C)C[C@H](NC(=O)Cc1cccc(NC(=O)[C@H](Cc2ccccc2)NC(=O)[C@H](Cc2cnc[nH]2)NC(=O)CNC(=O)[C@@H](NC(=O)[C@@H](NC(=O)[C@H](Cc2ccccc2)NC(=O)[C@@H](N)CCCN=C(N)N)C(C)(C)S)[C@@H](C)O)c1)C(=O)N[C@@H](Cc1ccc(O)cc1)C(=O)N1CCC[C@H]1C(=O)N[C@@H](CS)C(=O)O,14
3,CC(C)C[C@H](NC(=O)CNC(=O)CNC(=O)[C@H](Cc1ccccc1)NC(=O)[C@H](Cc1cnc[nH]1)NC(=O)CNC(=O)[C@@H](NC(=O)[C@H](CC(=O)O)NC(=O)[C@H](Cc1ccccc1)NC(=O)[C@H](CCCN=C(N)N)NC(=O)[C@@H](N)CCC(N)=O)[C@@H](C)O)C(=O)N[C@@H](Cc1ccc(O)cc1)C(=O)N1CCC[C@H]1C(=O)N[C@@H](CN)C(=O)N[C@@H](CC(N)=O)C(=O)NCC(=O)N1CCC[C@H]1C(=O)O,32
4,CC(C)C[C@H](NC(=O)c1ccc(CNC(=O)[C@H](Cc2ccccc2)NC(=O)[C@H](Cc2cnc[nH]2)NC(=O)CNC(=O)[C@@H](NC(=O)[C@@H](NC(=O)[C@H](Cc2ccccc2)NC(=O)[C@@H](N)CCCNC(=N)N)C(C)(C)S)[C@@H](C)O)cc1)C(=O)N[C@@H](Cc1ccc(O)cc1)C(=O)N1CCC[C@H]1C(=O)N[C@@H](CS)C(=O)O,> 125
5,CC(C)C[C@H](NC(=O)Cc1ccc(NC(=O)[C@H](Cc2ccccc2)NC(=O)[C@H](Cc2cnc[nH]2)NC(=O)CNC(=O)[C@@H](NC(=O)[C@@H](NC(=O)[C@H](Cc2ccccc2)NC(=O)[C@@H](N)CCCN=C(N)N)C(C)(C)S)[C@@H](C)O)cc1)C(=O)N[C@@H](Cc1ccc(O)cc1)C(=O)N1CCC[C@H]1C(=O)N[C@@H](CS)C(=O)O,> 125
6,CC(C)C[C@H](NC(=O)[C@H]1CSC2C[C@@H](NC(=O)[C@H](Cc3ccccc3)NC(=O)[C@H](Cc3cnc[nH]3)NC(=O)CNC(=O)[C@@H](NC(=O)[C@H](NC(=O)[C@H](Cc3ccccc3)NC(=O)[C@@H](N)CCCNC(=N)N)C(C)(C)S)[C@@H](C)O)C(=O)N21)C(=O)N[C@@H](Cc1ccc(O)cc1)C(=O)N1CCC[C@H]1C(=O)N[C@@H](CS)C(=O)O (some centres not stated),23
7,CC(C)C[C@H](NC(=O)c1cccc(CNC(=O)[C@H](Cc2ccccc2)NC(=O)[C@H](Cc2cnc[nH]2)NC(=O)CNC(=O)[C@@H](NC(=O)[C@@H](NC(=O)[C@H](Cc2ccccc2)NC(=O)[C@@H](N)CCCN=C(N)N)C(C)(C)S)[C@@H](C)O)c1)C(=O)N[C@@H](Cc1ccc(O)cc1)C(=O)N1CCC[C@H]1C(=O)N[C@@H](CS)C(=O)O,57
8,CC(C)C[C@H](NC(=O)[C@H]1CS[C@@H]2CC[C@@H](NC(=O)[C@H](Cc3ccccc3)NC(=O)[C@H](Cc3cnc[nH]3)NC(=O)CNC(=O)[C@@H](NC(=O)[C@H](NC(=O)[C@H](Cc3ccccc3)NC(=O)[C@@H](N)CCCN=C(N)N)C(C)(C)S)[C@@H](C)O)C(=O)N12)C(=O)N[C@@H](Cc1ccc(O)cc1)C(=O)N1CCC[C@H]1C(=O)N[C@@H](CS)C(=O)O,2.2
9,CC(C)C[C@H](NC(=O)CNC(=O)CNC(=O)[C@H](Cc1ccccc1)NC(=O)[C@H](Cc1cnc[nH]1)NC(=O)CNC(=O)[C@@H](NC(=O)[C@H](CN)NC(=O)[C@H](Cc1ccccc1)NC(=O)[C@H](CCCN=C(N)N)NC(=O)[C@@H](N)CCC(N)=O)[C@@H](C)O)C(=O)N[C@@H](Cc1ccc(O)cc1)C(=O)N1CCC[C@H]1C(=O)N[C@@H](CCC(=O)O)C(=O)N[C@@H](CC(N)=O)C(=O)NCC(=O)N1CCC[C@H]1C(=O)O (H-QRF[Dap]TGHFGGLYPENGP-OH),> 125

# The next lines start with the values.
row,IC50 [µM],Structure (SMILES)
1,120,CC(C)C[C@H](NC(=O)CNC(=O)CNC(=O)[C@H](Cc1ccccc1)NC(=O)[C@H](Cc1cnc[nH]1)NC(=O)CNC(=O)[C@@H](NC(=O)[C@H](CN)NC(=O)[C@H](Cc1ccccc1)NC(=O)[C@H](CCCNC(=N)N)NC(=O)[C@@H](N)CCC(N)=O)[C@@H](C)O)C(=O)N[C@@H](Cc1ccc(O)cc1)C(=O)N1CCC[C@H]1C(=O)N[C@@H](CC(=O)O)C(=O)N[C@@H](CC(N)=O)C(=O)NCC(=O)N1CCC[C@H]1C(=O)O
2,30,CC(C)C[C@H](NC(=O)CNC(=O)CNC(=O)[C@H](Cc1ccccc1)NC(=O)[C@H](Cc1cnc[nH]1)NC(=O)CNC(=O)[C@@H](NC(=O)[C@H](CCCN)NC(=O)[C@H](Cc1ccccc1)NC(=O)[C@H](CCCNC(=N)N)NC(=O)[C@@H](N)CCC(N)=O)[C@@H](C)O)C(=O)N[C@@H](Cc1ccc(O)cc1)C(=O)N1CCC[C@H]1C(=O)N[C@@H](CCC(=O)O)C(=O)N[C@@H](CC(N)=O)C(=O)NCC(=O)N1CCC[C@H]1C(=O)O
3,120,CC(C)C[C@H](NC(=O)CNC(=O)CNC(=O)[C@H](Cc1ccccc1)NC(=O)[C@H](Cc1cnc[nH]1)NC(=O)CNC(=O)[C@@H](NC(=O)[C@H](CCCN)NC(=O)[C@H](Cc1ccccc1)NC(=O)[C@H](CCCNC(=N)N)NC(=O)[C@@H](N)CCC(N)=O)[C@@H](C)O)C(=O)N[C@@H](Cc1ccc(O)cc1)C(=O)N1CCC[C@H]1C(=O)N[C@@H](CC(=O)O)C(=O)N[C@@H](CC(N)=O)C(=O)NCC(=O)N1CCC[C@H]1C(=O)O
4,60,CC(C)C[C@H](NC(=O)CNC(=O)CNC(=O)[C@H](Cc1ccccc1)NC(=O)[C@H](Cc1cnc[nH]1)NC(=O)CNC(=O)[C@@H](NC(=O)[C@H](CCCCN)NC(=O)[C@H](Cc1ccccc1)NC(=O)[C@H](CCCNC(=N)N)NC(=O)[C@@H](N)CCC(N)=O)[C@@H](C)O)C(=O)N[C@@H](Cc1ccc(O)cc1)C(=O)N1CCC[C@H]1C(=O)N[C@@H](CC(=O)O)C(=O)N[C@@H](CC(N)=O)C(=O)NCC(=O)N1CCC[C@H]1C(=O)O

# Biological target: T1, IgG receptor FcRn large subunit p51
# Experiment: Binding affinity to human FcRn at pH 6 by surface plasmon resonance assay
# Summary of the method: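 Soluble human FcRn coupled to the dextran surface of a CM5 chip; peptide dilutions flowed over the chip. The equilibrium response at each dilution was plotted against concentration and fitted to a steady-state affinity model to give Kd.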
row,Structure (SMILES),Kd [µM]
1,CC(C)C[C@H](NC(=O)CNC(=O)CN(C)C(=O)[C@H](Cc1ccccc1)NC(=O)[C@H](Cc1cnc[nH]1)NC(=O)CNC(=O)[C@@H](NC(=O)[C@@H](NC(=O)[C@H](Cc1ccccc1)NC(=O)[C@H](CCCN=C(N)N)NC(=O)[C@@H](N)CCC(N)=O)C(C)(C)S)[C@@H](C)O)C(=O)N[C@@H](Cc1ccc(O)cc1)C(=O)N1CCC[C@H]1C(=O)N[C@@H](CS)C(=O)N[C@@H](CC(N)=O)C(=O)NCC(=O)N1CCC[C@H]1C(=O)O,2
2,CC(C)C[C@H](NC(=O)CNC(=O)CNC(=O)[C@H](Cc1ccccc1)N(C)C(=O)[C@H](Cc1cnc[nH]1)NC(=O)CNC(=O)[C@@H](NC(=O)[C@@H](NC(=O)[C@H](Cc1ccccc1)NC(=O)[C@H](CCCN=C(N)N)NC(=O)[C@@H](N)CCC(N)=O)C(C)(C)S)[C@@H](C)O)C(=O)N[C@@H](Cc1ccc(O)cc1)C(=O)N1CCC[C@H]1C(=O)N[C@@H](CS)C(=O)N[C@@H](CC(N)=O)C(=O)NCC(=O)N1CCC[C@H]1C(=O)O,> 250
3,CC(C)C[C@H](NC(=O)CNC(=O)CNC(=O)[C@H](Cc1ccccc1)NC(=O)[C@H](Cc1cnc[nH]1)NC(=O)CNC(=O)[C@@H](NC(=O)[C@@H](NC(=O)[C@H](Cc1ccccc1)NC(=O)[C@H](CCCNC(=N)N)NC(=O)[C@@H](N)CCC(N)=O)C(C)(C)S)[C@@H](C)O)C(=O)N(C)[C@@H](Cc1ccc(O)cc1)C(=O)N1CCC[C@H]1C(=O)N[C@@H](CS)C(=O)N[C@@H](CC(N)=O)C(=O)NCC(=O)N1CCC[C@H]1C(=O)O,92

# Second part, the compound after the results:
row,Kd [µM],Structure (SMILES)
1,> 250,CC(C)C[C@H](NC(=O)CNC(=O)CNC(=O)[C@H](Cc1ccccc1)NC(=O)[C@H](Cc1cnc[nH]1)NC(=O)CNC(=O)[C@@H](NC(=O)[C@H](NC(=O)[C@H](Cc1ccccc1)NC(=O)[C@H](CCCNC(=N)N)NC(=O)[C@@H](N)CCC(N)=O)C(C)(C)S)[C@@H](C)O)C(=O)N[C@H](Cc1ccc(O)cc1)C(=O)N1CCC[C@H]1C(=O)N[C@H](CS)C(=O)N[C@@H](CC(N)=O)C(=O)NCC(=O)N1CCC[C@H]1C(=O)O
2,> 250,CC(C)C[C@@H](NC(=O)CNC(=O)CNC(=O)[C@@H](Cc1ccccc1)NC(=O)[C@H](Cc1cnc[nH]1)NC(=O)CNC(=O)[C@@H](NC(=O)[C@H](NC(=O)[C@H](Cc1ccccc1)NC(=O)[C@H](CCCNC(=N)N)NC(=O)[C@@H](N)CCC(N)=O)C(C)(C)S)[C@@H](C)O)C(=O)N[C@@H](Cc1ccc(O)cc1)C(=O)N1CCC[C@H]1C(=O)N[C@H](CS)C(=O)N[C@@H](CC(N)=O)C(=O)NCC(=O)N1CCC[C@H]1C(=O)O
3,> 250,CC(C)C[C@H](NC(=O)CNC(=O)CNC(=O)[C@@H](Cc1ccccc1)NC(=O)[C@H](Cc1cnc[nH]1)NC(=O)CNC(=O)[C@@H](NC(=O)[C@@H](NC(=O)[C@H](Cc1ccccc1)NC(=O)[C@H](CCCN=C(N)N)NC(=O)[C@@H](N)CCC(N)=O)C(C)(C)S)[C@@H](C)O)C(=O)N[C@@H](Cc1ccc(O)cc1)C(=O)N1CCC[C@H]1C(=O)N[C@@H](CS)C(=O)N[C@@H](CC(N)=O)C(=O)NCC(=O)N1CCC[C@H]1C(=O)O
4,2.1,CC(C)C[C@H](NC(=O)CNC(=O)CNC(=O)[C@H](Cc1ccccc1)NC(=O)[C@H](Cc1cnc[nH]1)NC(=O)CNC(=O)[C@@H](NC(=O)[C@H](CCS)NC(=O)[C@H](Cc1ccccc1)NC(=O)[C@H](CCCNC(=N)N)NC(=O)[C@@H](N)CCC(N)=O)[C@@H](C)O)C(=O)N[C@@H](Cc1ccc(O)cc1)C(=O)N1CCC[C@H]1C(=O)N[C@H](C(=O)N[C@@H](CC(N)=O)C(=O)NCC(=O)N1CCC[C@H]1C(=O)O)C(C)(C)S
5,> 250,CC(C)C[C@H](NC(=O)CNC(=O)CNC(=O)[C@H](Cc1ccccc1)NC(=O)[C@H](Cc1cnc[nH]1)NC(=O)CNC(=O)[C@@H](NC(=O)[C@H](NC(=O)[C@H](Cc1ccccc1)NC(=O)[C@H](CCCNC(=N)N)NC(=O)[C@@H](N)CCC(N)=O)C(C)(C)S)[C@@H](C)O)C(=O)N[C@@H](Cc1ccc(O)cc1)C(=O)N1CCC[C@@H]1C(=O)N[C@H](CS)C(=O)N[C@@H](CC(N)=O)C(=O)NCC(=O)N1CCC[C@H]1C(=O)O
6,6.1,CC(C)C[C@H](NC(=O)CNC(=O)CNC(=O)[C@H](Cc1ccccc1)NC(=O)[C@H](Cc1cnc[nH]1)NC(=O)CNC(=O)[C@@H](NC(=O)[C@H](CS)NC(=O)[C@H](Cc1ccccc1)NC(=O)[C@H](CCCNC(=N)N)NC(=O)[C@@H](N)CCC(N)=O)[C@@H](C)O)C(=O)N[C@@H](Cc1ccc(O)cc1)C(=O)N1CCC[C@H]1C(=O)N[C@@H](CS)C(=O)N[C@@H](CC(N)=O)C(N)=O
